This is an account of results in publication PMC3685407 (Neuropharmacology, 2013).

In test [1] the test system is L-dopa-induced AIMs in parkinsonian rats. The note with it: cited from earlier work.
The test system of test [2] is L-dopa-induced AIMs in 6-OHDA lesioned rats. The note with it: cited from earlier work.
For test [3], the system named is L-dopa-induced dyskinesias in Parkinson’s disease patients. As to conditions: small clinical trial, ref http://www.neuraltus.com/pages/news.html; cited from earlier work.
The next test has as its target muscle nAChRs (Homo sapiens, UniProt P02708+P07510+Q07001). The experiment in a line: biochemical. Format: binding.
For another test, the target named is human α3β4 nAChRs (Homo sapiens, UniProt P30926+P32297). The experiment in a line: Competition membrane binding.
Chain of human α3β4 nAChRs (P32297 32-505): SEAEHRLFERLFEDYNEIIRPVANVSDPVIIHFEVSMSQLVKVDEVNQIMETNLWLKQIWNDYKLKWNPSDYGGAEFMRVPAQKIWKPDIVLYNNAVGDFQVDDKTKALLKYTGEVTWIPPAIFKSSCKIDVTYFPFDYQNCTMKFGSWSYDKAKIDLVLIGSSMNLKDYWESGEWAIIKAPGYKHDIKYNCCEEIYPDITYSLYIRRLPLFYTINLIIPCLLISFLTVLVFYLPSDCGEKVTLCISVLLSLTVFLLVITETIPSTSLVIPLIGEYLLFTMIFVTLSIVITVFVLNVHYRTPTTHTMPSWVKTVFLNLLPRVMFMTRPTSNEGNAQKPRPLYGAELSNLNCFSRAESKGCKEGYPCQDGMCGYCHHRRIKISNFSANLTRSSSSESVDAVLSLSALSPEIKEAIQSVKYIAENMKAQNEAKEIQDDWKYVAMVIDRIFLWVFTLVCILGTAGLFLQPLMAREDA
Chain of human α3β4 nAChRs (P30926 22-498): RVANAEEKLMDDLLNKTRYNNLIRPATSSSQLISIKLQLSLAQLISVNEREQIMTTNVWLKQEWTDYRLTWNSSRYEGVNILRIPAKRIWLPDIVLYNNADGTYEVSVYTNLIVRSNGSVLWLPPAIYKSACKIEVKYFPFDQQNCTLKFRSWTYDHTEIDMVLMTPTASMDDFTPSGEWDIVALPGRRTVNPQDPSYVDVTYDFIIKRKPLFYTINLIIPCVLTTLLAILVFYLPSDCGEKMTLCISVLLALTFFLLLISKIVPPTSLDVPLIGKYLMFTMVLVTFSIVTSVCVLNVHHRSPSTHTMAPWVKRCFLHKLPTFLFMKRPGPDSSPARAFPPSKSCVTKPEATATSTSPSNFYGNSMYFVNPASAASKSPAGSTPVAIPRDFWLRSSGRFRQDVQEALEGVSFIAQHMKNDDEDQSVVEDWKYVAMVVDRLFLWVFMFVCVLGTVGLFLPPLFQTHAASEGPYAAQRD
A further test addresses human α7 nAChRs (Homo sapiens, UniProt P36544). The experiment in a line: biochemical. It is filed as binding.
For test [4], the system named is L-dopa-induced AIMs in 6-OHDA lesioned rats. As to the kind of experiment: L-dopa-induced AIMs in rats with severe unilateral 6-OHDA lesion. It is filed as in vivo, rat. As to conditions: for AIM subtypes significantly affected by nAChR compounds: axial, oral, forelimb AIMs; for AIM subtypes significantly affected by nAChR compounds / Decrease in total AIM scores: severe dopaminergic lesion; for Decrease in total AIM scores: maximal decrease over the treatment periods, L-dopa 6 or 8 mg/kg plus benserazide 15 mg/kg sc; for Reduction in L-dopa-induced AIMs: range over the series, rats with severe nigrostriatal damage; for Total AIMs score: summary table, L-dopa 6 or 8 mg/kg plus benserazide, group not stated.

Test [5] has as its system ^3H-dopamine release from rat striatal synaptosomes. As to conditions: read-out: EC50 for 3H-dopamine release; rat striatum; ref Zwart et al., 2008; cited from earlier work.
The subject of test [6] is forelimb use asymmetry in 6-OHDA lesioned rats. The experiment in a line: Limb use asymmetry test. It is filed as in vivo, rat. As to conditions: for % Contralateral limb use, nAChR compound: 5 min period, mean ± S.E.M of 5–9 rats. The method, boiled down: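 Unilateral intracranial 6-OHDA lesions in rats (230–250 g). Forelimb use was rated over 5 min, once before and once 60 min after sc L-dopa plus benserazide (8.0 or 6.0 mg/kg plus 15 mg/kg, depending on study). The read-out was % contralateral limb use. Test compound was given by minipump or sc injection. In one study, testing was 4 wk after L-dopa treatment began.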

[7] abbreviates: rats with severe dopaminergic lesions, ref Bordia et al., 2010.

Each structure is given as a SMILES string. Read-outs that look alike come from different tables or passages of the source.

Chain of muscle nAChRs (P07510 23-517): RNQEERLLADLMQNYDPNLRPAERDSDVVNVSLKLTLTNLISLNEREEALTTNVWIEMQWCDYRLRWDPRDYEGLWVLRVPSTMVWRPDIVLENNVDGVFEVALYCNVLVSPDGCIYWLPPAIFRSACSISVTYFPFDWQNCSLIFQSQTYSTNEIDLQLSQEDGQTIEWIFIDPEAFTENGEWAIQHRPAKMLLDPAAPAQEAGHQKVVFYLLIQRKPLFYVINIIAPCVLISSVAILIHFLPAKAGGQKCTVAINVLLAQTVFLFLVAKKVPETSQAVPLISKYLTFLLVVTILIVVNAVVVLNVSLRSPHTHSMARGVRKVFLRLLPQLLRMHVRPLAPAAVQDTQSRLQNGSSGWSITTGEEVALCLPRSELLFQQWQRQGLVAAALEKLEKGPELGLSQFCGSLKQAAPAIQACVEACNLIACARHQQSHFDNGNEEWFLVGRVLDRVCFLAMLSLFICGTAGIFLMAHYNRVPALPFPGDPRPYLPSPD
Chain of muscle nAChRs (Q07001 22-517): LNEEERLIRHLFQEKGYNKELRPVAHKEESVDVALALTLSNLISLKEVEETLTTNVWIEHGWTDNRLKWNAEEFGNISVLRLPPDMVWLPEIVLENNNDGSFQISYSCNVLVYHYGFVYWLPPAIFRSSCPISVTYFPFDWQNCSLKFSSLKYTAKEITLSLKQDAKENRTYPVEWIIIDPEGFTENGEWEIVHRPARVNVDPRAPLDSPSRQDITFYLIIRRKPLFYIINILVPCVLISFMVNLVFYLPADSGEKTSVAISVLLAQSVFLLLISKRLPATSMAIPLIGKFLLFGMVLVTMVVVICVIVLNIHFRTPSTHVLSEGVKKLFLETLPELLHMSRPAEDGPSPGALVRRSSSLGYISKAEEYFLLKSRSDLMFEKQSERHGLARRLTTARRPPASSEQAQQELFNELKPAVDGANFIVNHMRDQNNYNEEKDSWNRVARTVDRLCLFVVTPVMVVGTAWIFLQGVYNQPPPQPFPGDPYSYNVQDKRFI
Chain of muscle nAChRs (P11230 24-501, further chain): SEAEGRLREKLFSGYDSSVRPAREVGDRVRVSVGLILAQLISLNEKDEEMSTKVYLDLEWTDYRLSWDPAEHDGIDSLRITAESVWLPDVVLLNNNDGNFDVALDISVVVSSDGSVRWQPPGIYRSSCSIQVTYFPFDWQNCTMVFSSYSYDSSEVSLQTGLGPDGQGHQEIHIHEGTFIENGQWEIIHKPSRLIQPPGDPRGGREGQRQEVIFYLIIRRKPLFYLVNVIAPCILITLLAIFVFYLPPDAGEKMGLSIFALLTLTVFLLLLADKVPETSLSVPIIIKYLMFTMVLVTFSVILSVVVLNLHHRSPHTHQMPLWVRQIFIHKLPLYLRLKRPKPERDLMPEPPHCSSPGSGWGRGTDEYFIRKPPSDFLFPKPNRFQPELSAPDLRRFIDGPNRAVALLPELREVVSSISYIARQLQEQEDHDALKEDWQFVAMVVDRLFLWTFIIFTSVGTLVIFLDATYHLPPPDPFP
Chain of muscle nAChRs (P02708 21-457): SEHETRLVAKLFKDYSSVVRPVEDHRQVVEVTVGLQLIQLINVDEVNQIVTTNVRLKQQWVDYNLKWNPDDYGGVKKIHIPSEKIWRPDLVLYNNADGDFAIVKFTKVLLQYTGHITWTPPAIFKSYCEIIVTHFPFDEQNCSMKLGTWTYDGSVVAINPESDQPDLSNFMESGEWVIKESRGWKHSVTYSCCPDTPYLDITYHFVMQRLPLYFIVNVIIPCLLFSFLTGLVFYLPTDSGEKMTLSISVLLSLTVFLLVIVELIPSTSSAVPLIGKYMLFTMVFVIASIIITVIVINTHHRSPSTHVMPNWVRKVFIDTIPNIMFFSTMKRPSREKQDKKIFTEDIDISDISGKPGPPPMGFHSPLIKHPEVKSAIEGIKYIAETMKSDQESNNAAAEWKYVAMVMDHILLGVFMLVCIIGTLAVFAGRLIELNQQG
Chain of human α7 nAChRs (P36544 23-502): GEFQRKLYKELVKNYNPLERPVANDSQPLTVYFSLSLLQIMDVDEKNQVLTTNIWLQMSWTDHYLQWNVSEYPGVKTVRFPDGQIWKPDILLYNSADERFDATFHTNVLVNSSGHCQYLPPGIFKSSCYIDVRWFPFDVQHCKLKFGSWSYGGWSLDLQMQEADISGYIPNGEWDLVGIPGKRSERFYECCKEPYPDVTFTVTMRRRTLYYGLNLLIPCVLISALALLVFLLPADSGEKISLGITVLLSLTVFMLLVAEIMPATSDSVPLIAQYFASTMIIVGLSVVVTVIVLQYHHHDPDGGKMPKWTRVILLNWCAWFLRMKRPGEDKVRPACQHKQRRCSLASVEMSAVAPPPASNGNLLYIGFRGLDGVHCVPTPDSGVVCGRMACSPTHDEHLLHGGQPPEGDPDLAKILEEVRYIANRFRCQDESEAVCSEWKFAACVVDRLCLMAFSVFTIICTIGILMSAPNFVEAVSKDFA

`c1cncc(OC[C@@H]2CCN2)c1` [A85380]: the “Effect on L-dopa-induced AIMs” value in [1] (6-OHDA lesioned rats, ref Huang et al., 2011b) is recorded as “reduced L-dopa-induced AIMs”.

As usually defined, the Ki is the dissociation constant of the complex between target and ligand, obtained from inhibition or displacement. Turning to `CN1CCC[C@H]1c1cccnc1` [Nicotine], in [1] (study ended at this time, ref Bordia et al., 2008, Bordia et al., 2010), the “Persistence of the effect on L-dopa-induced AIMs with treatment” value is reported as “at least 4 months”. In addition, in test [2] (setting [7]), the “AIM subtypes significantly affected by nAChR compounds” value (from here on “AIM subtypes significantly affected”) is on record as “Oral = forelimb”, the “Decrease in total AIM scores” value is 35% and the “Total AIMs score” value is recorded as roughly 75. Moreover, the “Effect on L-dopa-induced dyskinesias” value in test [3] is “reduced several components of L-dopa-induced dyskinesias”. For the same compound, the inhibition constant (Ki) at muscle nAChRs was found to be 3500 nM.

The EC50 is the concentration at which the effect is half-maximal. `OCCCCC#Cc1cncc(OC[C@@H]2CCN2)c1` [Sazetidine, 6-(5-(((S)-azetidin-2-yl)methoxy)pyridine-3-yl)hex-5-yn-1-ol]: the results for the Ki on human α3β4 nAChRs, on human α7 nAChRs and at muscle nAChRs were 30 ± 2 nM, 3.3 µM and 180 ± 84 nM, respectively. The “Effect on L-dopa-induced AIMs” value in test [4] (0.5 mg/kg sc twice daily, L-dopa 8 mg/kg plus benserazide) is “no effect”; in test [4] (1.0 mg/kg sc twice daily, L-dopa 8 mg/kg plus benserazide, P < 0.05), “decline in total, oral and forelimb AIMs”; in [4] (2.0 mg/kg sc twice daily, compared with 1.0 mg/kg dose, data not shown) it was “Results were similar”. The “AIM subtypes significantly affected” value in [4] is “Oral = forelimb”. The “Decrease in total AIM scores” value in test [4] is 23%. Moreover, the “Reduction in L-dopa-induced AIMs” value in [4] is reported as 23–32%. In addition, in [4], the “Total AIMs score” value is given as roughly 75. In test [5], the EC50 was 1 nM.

Consider `CN[C@@H](C)C/C=C/c1cncc(OC)c1` [TC-2696], for which the “% Contralateral limb use, nAChR compound” value in [6] (OFF L-dopa (before L-dopa)) was 3.27 ± 1.5%. Further, in test [6] (ON L-dopa (60 min after L-dopa)), the “% Contralateral limb use, nAChR compound” value is 35.6 ± 13.1%. For the same compound, the “Effect on parkinsonism (forepaw asymmetry test)” value in test [6] (result in words) is “no significant effect”. The Ki at human α7 nAChRs (read-out: Ki α7 nAChRs, membrane binding, 3H-epibatidine, average ± SEM) worked out at 85 µM. Also, the “Effect on L-dopa-induced AIMs” value in test [4] (1.0 mg/kg/d via minipump, L-dopa 8 mg/kg plus benserazide 15 mg/kg sc) is “fewer total L-dopa-induced AIMs”. Further, in [4] ([…] via minipump, L-dopa 8 mg/kg plus benserazide), the “Effect on L-dopa-induced AIMs” value was “results similar to those at the 1.0 mg/kg/d dose of the compound, except for a significant decline in forelimb AIMs”. In test [4], the “AIM subtypes significantly affected” value is on record as “Axial > forelimb”, the “Decrease in total AIM scores” value was found to be 30%, the “Reduction in L-dopa-induced AIMs” value was 23–32% and the “Total AIMs score” value was roughly 75.

Take `c1cnc2cc3c(cc2n1)[C@@H]1CNC[C@H]3C1` [Varenicline]: the “Decrease in total AIM scores” value in test [2] (severely lesioned rats, non-significant, ref Huang et al., 2011b) is listed as 10%. Besides, in test [2] (severely lesioned rats, ref Huang et al., 2011b), the “Total AIMs score” value is roughly 60.

As to `CNC1(C)C2CCC(C2)C1(C)C` (stereo not shown) [mecamylamine], the “Effect on L-dopa-induced AIMs” value in test [1] (parkinsonian rats, ref Bordia et al., 2010) is listed as “attenuated AIMs”.
